# Measurements from ChEMBL document CHEMBL5257027 (Eur J Med Chem, 2016).
# Legend:
# Assay type in all cases: functional
# MDA-MB-468 = experiment: Antiproliferative activity against human MDA-MB-468 cells assessed as reduction in cell growth
# Method in brief: (§1)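 NCI five-dose testing across the 58-line panel gives GI50, TGI and LC50 for each line. Subpanel lines report mean GI50 for each of the nine cancer types.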
# HOP-92 = experiment: Antiproliferative activity against human HOP-92 cells assessed as reduction in cell growth; method in brief: as §1
# SK-MEL-5 = experiment: Antiproliferative activity against human SK-MEL-5 cells assessed as reduction in cell growth; method in brief: as §1
# RXF 393 = experiment: Antiproliferative activity against human RXF 393 cells assessed as reduction in cell growth; method in brief: as §1
# SNB-75 = experiment: Antiproliferative activity against human SNB-75 cells assessed as reduction in cell growth; method in brief: as §1
# NCI/ADR-RES = experiment: Antiproliferative activity against human NCI/ADR-RES cells assessed as reduction in cell growth; method in brief: as §1
# PC-3 = experiment: Antiproliferative activity against human PC-3 cells assessed as reduction in cell growth; method in brief: as §1
# HCT-15 = experiment: Antiproliferative activity against human HCT-15 cells assessed as reduction in cell growth; method in brief: as §1
# K562 = experiment: Antiproliferative activity against human K562 cells assessed as reduction in cell growth; method in brief: as §1
# COLO 205 = experiment: Antiproliferative activity against human COLO 205 cells assessed as reduction in cell growth; method in brief: as §1
compound,measurement,setting,value
COc1cccc(-c2nn(-c3ccccc3)cc2-c2ccnc(NCCCNC(=O)c3cccc(C(F)(F)F)c3)c2)c1,GI50,MDA-MB-468,1.95 µM
same,GI50,HOP-92,2.48 µM
same,GI50,SK-MEL-5,1.54 µM
same,GI50,RXF 393,2.2 µM
same,GI50,SNB-75,17 µM
same,GI50,NCI/ADR-RES,3.54 µM
same,GI50,PC-3,3.18 µM
same,GI50,HCT-15,3.4 µM
same,GI50,K562,3.69 µM
same,GI50,COLO 205,3.33 µM
